20 compounds from ChEMBL document CHEMBL1129935, “Chromophore-modified bis-naphthalimides: synthesis and antitumor activity of bis-dibenz[de,h]isoquinoline-1,3-diones” (J Med Chem, 1997) can be followed below.

Test [1] has as its system HT-29. Put plainly: In vitro cytotoxicity against HT-29 (human colon adenocarcinoma) cell line. It counts as functional, cell-based. The method, boiled down:
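Human colon carcinoma HT-29 cells, 3000/well in DMEM with 10% FBS, attached 24 h. Free bases dissolved in DMSO, final DMSO <1%, added as 1:4 serial dilutions. Exposure 72 h at 37 °C, 5% CO2. MTT added for 4 h, formazan solubilized overnight in 25% SDS (pH 2), absorbance read at 550 nm. IC50 taken as concentration giving 50% of control growth.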

Test [2] has as its system Mus musculus. Put plainly: Median survival time of Compound on C57B1/6 mice which was implanted intraperitoneally with M5076 murine sarcoma cells at the dose of 5.0 mg/kg (dose administered intraperitoneally on days 1, 5 and 9). In kind it is functional. The conditions noted are these: route intraperitoneal. The method, boiled down: (§1)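 M5076 murine sarcoma, 10^6 cells implanted intraperitoneally into C57Bl/6 mice. Median survival time recorded for treated (T) and control (C) groups. %T/C calculated as the treated median survival relative to the control median survival, times 100.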

Test [3] has as its system Mus musculus. Put plainly: Median survival time of treated mice (T) compared to controls expressed as a percentage (%T/C) at the dose of 5.0 mg/kg (dose administered intraperitoneally on days 1, 5 and 9). It counts as functional. The conditions noted are these: route intraperitoneal. The method, boiled down:
as §1

Test [4] has as its system Mus musculus. Put plainly: Median survival time of Compound on C57B1/6 mice which was implanted intraperitoneally with M5076 murine sarcoma cells at the dose of 7.5 mg/kg (dose administered intraperitoneally on days 1, 5 and 9). It counts as functional. The conditions noted are these: route intraperitoneal. The method, boiled down:
as §1

Test [5] deals with Mus musculus. Put plainly: Median survival time of Compound on C57B1/6 mice which was implanted intraperitoneally with M5076 murine sarcoma cells at the dose of 3.3 mg/kg (dose administered intraperitoneally on days 1, 5 and 9). In kind it is functional. The conditions noted are these: route intraperitoneal. In a few lines: as §1
Test [6] relates to Mus musculus. Put plainly: Median survival time of treated mice (T) compared to controls expressed as a percentage (%T/C) at the dose of 7.5 mg/kg (dose administered intraperitoneally on days 1, 5 and 9). The conditions noted are these: route intraperitoneal. It counts as functional. In a few lines:
as §1

Test [7] relates to Mus musculus. Put plainly: Median survival time of treated mice (T) compared to controls expressed as a percentage (%T/C) at the dose of 3.3 mg/kg (dose administered intraperitoneally on days 1, 5 and 9). In kind it is functional. The conditions noted are these: route intraperitoneal. The method, boiled down:
as §1

The subject of test [8] is Mus musculus. Put plainly: Median survival time of Compound on C57B1/6 mice which was implanted intraperitoneally with M5076 murine sarcoma cells at the dose of 2.2 mg/kg (dose administered intraperitoneally on days 1, 5 and 9). It counts as functional. The conditions noted are these: route intraperitoneal. In a few lines: as §1
Test [9] concerns Mus musculus. Put plainly: Median survival time of treated mice (T) compared to controls expressed as a percentage (%T/C) at the dose of 2.2 mg/kg (dose administered intraperitoneally on days 1, 5 and 9). The conditions noted are these: route intraperitoneal. It counts as functional. The method, boiled down: as §1
In test [10] the test system is Mus musculus. Put plainly: Median survival time of Compound on C57B1/6 mice which was implanted intraperitoneally with M5076 murine sarcoma cells at the dose of 1.8 mg/kg (dose administered intraperitoneally on days 1, 5 and 9). In kind it is functional. The conditions noted are these: route intraperitoneal. The method, boiled down: (§2)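 M5076 murine sarcoma cells (10^6) implanted ip in C57Bl/6 mice. Agent given as its dimethanesulfonate salt dissolved in water. Median survival time (MST) recorded for treated and concurrent control groups. Activity expressed as %T/C, the treated MST as a percentage of the control MST.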

In test [11] the test system is Mus musculus. Put plainly: Median survival time of Compound on C57B1/6 mice which was implanted intraperitoneally with M5076 murine sarcoma cells at the dose of 0.8 mg/kg (dose administered intraperitoneally on days 1, 5 and 9). It counts as functional. The conditions noted are these: route intraperitoneal. In a few lines: as §2
Test [12] relates to Mus musculus. Put plainly: Median survival time of treated mice (T) compared to controls expressed as a percentage (%T/C) at the dose of 1.8 mg/kg (dose administered intraperitoneally on days 1, 5 and 9). In kind it is functional. The conditions noted are these: route intraperitoneal. The method, boiled down: as §2
Test [13] deals with Mus musculus. Put plainly: Median survival time of Compound on C57B1/6 mice which was implanted intraperitoneally with M5076 murine sarcoma cells at the dose of 1.2 mg/kg (dose administered intraperitoneally on days 1, 5 and 9). The conditions noted are these: route intraperitoneal. It counts as functional. In a few lines:
as §2

Test [14] relates to Mus musculus. Put plainly: Median survival time of treated mice (T) compared to controls expressed as a percentage (%T/C) at the dose of 0.8 mg/kg (dose administered intraperitoneally on days 1, 5 and 9). It counts as functional. The conditions noted are these: route intraperitoneal. The method, boiled down: as §2
The test system of test [15] is Mus musculus. Put plainly: Median survival time of treated mice (T) compared to controls expressed as a percentage (%T/C) at the dose of 1.2 mg/kg (dose administered intraperitoneally on days 1, 5 and 9). It counts as functional. The conditions noted are these: route intraperitoneal. In a few lines:
as §2

As usually defined, the IC50 is the midpoint of a concentration-inhibition curve. As usually defined, the T/C is the ratio of treated to control.

On to `O=C1c2cccc3cc4ccccc4c(c23)C(=O)N1CCCNCCCCNCCCN1C(=O)c2cccc3cc4ccccc4c(c23)C1=O`, for which the midpoint of inhibition in [1], the IC50, lay at 200 nM.

Turning to `CN(C)CCN1C(=O)c2cccc3cc4ccccc4c(c23)C1=O` [AZONAFIDE], the IC50 in test [1] stood at 140 nM. Still for that read-out and setting: to `O=C1c2cccc3cc4ccccc4c(c23)C(=O)N1CCCNCCN1C(=O)c2cccc3cc4ccccc4c(c23)C1=O` belongs 2000 nM; to `O=C1c2cccc3cc4ccccc4c(c23)C(=O)N1CCCNCCNCCCN1C(=O)c2cccc3cc4ccccc4c(c23)C1=O`, 95 nM. `O=C1c2cccc3cccc(c23)C(=O)N1CCNCCCNCCN1C(=O)c2cccc3cccc(c23)C1=O` [ELINAFIDE]: the MST in test [2] was 24 days; in test [4] it was 21 days; in test [5] it was 21.5 days; in test [8], 21.5 days. For the same compound, the T/C stood at 102% in test [3], 89% in test [6], 91% in test [7] and 91% in [9]. Also, in [1], the half-maximal inhibitory concentration (IC50) worked out at 14 nM.

In turn, `CN(CCN(C)CCN1C(=O)c2cccc3cc4ccccc4c(c23)C1=O)CCN1C(=O)c2cccc3cc4ccccc4c(c23)C1=O` gave an IC50 in [1] of 75 nM. Same read-out and setting: under `CN(C)CCN1C(=O)c2cccc3cc([N+](=O)[O-])cc(c23)C1=O` [MITONAFIDE] stands 600 nM; under `O=C1c2cccc3cc4ccccc4c(c23)C(=O)N1CCNCCN1C(=O)c2cccc3cc4ccccc4c(c23)C1=O`, 30 nM. The compound `O=C1c2cccc3cc4ccccc4c(c23)C(=O)N1CCNCCNCCN1C(=O)c2cccc3cc4ccccc4c(c23)C1=O` showed an IC50 in [1] of 9 nM. The same measure, in the same setting: under `O=C1c2cccc3cc4ccccc4c(c23)C(=O)N1CCNCCCCNCCN1C(=O)c2cccc3cc4ccccc4c(c23)C1=O` stands 41 nM; under `O=C1c2cccc3cc4ccccc4c(c23)C(=O)N1CCCNCCCNCCCN1C(=O)c2cccc3cc4ccccc4c(c23)C1=O`, 90 nM. Same read-out and setting: to `O=C1c2cccc3cc4ccccc4c(c23)C(=O)N1CCCNCCCN1C(=O)c2cccc3cc4ccccc4c(c23)C1=O` belongs 20 nM; to `O=C1c2cccc3cc4c([N+](=O)[O-])cccc4c(c23)C(=O)N1CCNCCCNCCN1C(=O)c2cccc3cc4c([N+](=O)[O-])cccc4c(c23)C1=O`, 35 nM; to `O=C1c2cccc3cc4ccccc4c(c23)C(=O)N1CCCCNCCCN1C(=O)c2cccc3cc4ccccc4c(c23)C1=O`, 70 nM. Still for that read-out and setting: to `O=C1c2cccc3cc4ccccc4c(c23)C(=O)N1CCNCCCCCNCCN1C(=O)c2cccc3cc4ccccc4c(c23)C1=O` belongs 9 nM. Take `CN(C)CCN1C(=O)c2cccc3cc(N)cc(c23)C1=O` [AMONAFIDE]: half-maximal inhibition in [1] (IC50) was put at 3000 nM. Compound `O=C1c2cccc3cc4ccccc4c(c23)C(=O)N1CCN1CCCN(CCN2C(=O)c3cccc4cc5ccccc5c(c34)C2=O)C1` came in with an IC50 in test [1] of 2 nM. Regarding `CN(CCCN1C(=O)c2cccc3cc4ccccc4c(c23)C1=O)CCCN1C(=O)c2cccc3cc4ccccc4c(c23)C1=O`, the IC50 in [1] amounted to 19 nM. For the compound `O=C1c2cccc3cc4c([N+](=O)[O-])cccc4c(c23)C(=O)N1CCNCCNCCN1C(=O)c2cccc3cc4c([N+](=O)[O-])cccc4c(c23)C1=O`, in test [1], the IC50 was 95 nM. Regarding `O=C1c2cccc3cc4ccccc4c(c23)C(=O)N1CCNCCCNCCN1C(=O)c2cccc3cc4ccccc4c(c23)C1=O`, the MST in [10] stood at 31.2 days; in test [11], 31.5 days; in test [13], 34 days. Besides, the results for the T/C in [12], in test [14] and in test [15] were 143%, 143% and 155%, respectively. Also, the IC50 in [1] worked out at 4 nM.
